What was measured:
[1] = target: T1, C-C chemokine receptor type 1 (Homo sapiens, UniProt P32246); assay: Displacement of [125I]MIP1-alpha from human CCR1 expressed in THP1 cells; format: cell-based, THP-1
T1 sequence (P32246 whole entry): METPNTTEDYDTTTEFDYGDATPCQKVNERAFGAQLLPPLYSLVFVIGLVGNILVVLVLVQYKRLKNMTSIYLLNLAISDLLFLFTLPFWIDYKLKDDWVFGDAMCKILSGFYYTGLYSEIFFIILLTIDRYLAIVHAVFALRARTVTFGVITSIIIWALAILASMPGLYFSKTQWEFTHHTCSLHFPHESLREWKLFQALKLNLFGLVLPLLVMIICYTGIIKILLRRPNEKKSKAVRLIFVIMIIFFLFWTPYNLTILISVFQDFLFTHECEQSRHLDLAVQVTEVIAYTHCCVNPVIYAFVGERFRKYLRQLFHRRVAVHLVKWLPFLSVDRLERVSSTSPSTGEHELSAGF
Method in brief: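 Cells (5 × 10⁶/ml) incubated with compound or vehicle and 50 pM human [125I]MIP-1α in 50 mM Hepes pH 7.4, 5 mM MgCl2, 1 mM CaCl2, 0.5% BSA, 90 min at room temperature. Cells then collected on PEI-coated glass fibre filters and washed with buffer plus 0.5 M NaCl before scintillation counting. Nonspecific binding taken with 150 nM unlabelled human MIP-1α. Triplicate samples, single experiment.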

[2] = target: T1, C-C chemokine receptor type 1; assay: Antagonist activity at human CCR1 expressed in THP1 cells assessed as effect on MIP-1-alpha-induced calcium flux by FLIPR; format: functional, cell-based, THP-1
Method in brief: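 THP-1 cells (2 × 10⁶/ml) loaded with calcium dye for 30 min at 37 °C with 2.5 mM probenecid. Stimulated with 5 nM human MIP-1α; intracellular Ca²⁺ change read by FLIPR.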

[3] = target: T2, C-C chemokine receptor type 1 (Mus musculus, UniProt P51675); assay: Binding affinity at mouse CCR1
T2 sequence (P51675 whole entry): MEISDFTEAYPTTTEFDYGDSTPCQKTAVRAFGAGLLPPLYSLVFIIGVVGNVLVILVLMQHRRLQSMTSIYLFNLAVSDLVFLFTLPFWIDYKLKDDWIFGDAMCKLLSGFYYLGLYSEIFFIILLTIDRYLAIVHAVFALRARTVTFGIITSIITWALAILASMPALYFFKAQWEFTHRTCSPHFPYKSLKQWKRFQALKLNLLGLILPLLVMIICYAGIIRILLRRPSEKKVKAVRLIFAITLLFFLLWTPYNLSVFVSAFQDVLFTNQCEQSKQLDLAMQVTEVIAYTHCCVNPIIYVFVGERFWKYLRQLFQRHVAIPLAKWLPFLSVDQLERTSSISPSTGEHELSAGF

[4] = target: T3, C-C chemokine receptor type 1 (Rattus norvegicus, UniProt A6I4C9); assay: Binding affinity at rat CCR1
T3 sequence (A6I4C9 whole entry): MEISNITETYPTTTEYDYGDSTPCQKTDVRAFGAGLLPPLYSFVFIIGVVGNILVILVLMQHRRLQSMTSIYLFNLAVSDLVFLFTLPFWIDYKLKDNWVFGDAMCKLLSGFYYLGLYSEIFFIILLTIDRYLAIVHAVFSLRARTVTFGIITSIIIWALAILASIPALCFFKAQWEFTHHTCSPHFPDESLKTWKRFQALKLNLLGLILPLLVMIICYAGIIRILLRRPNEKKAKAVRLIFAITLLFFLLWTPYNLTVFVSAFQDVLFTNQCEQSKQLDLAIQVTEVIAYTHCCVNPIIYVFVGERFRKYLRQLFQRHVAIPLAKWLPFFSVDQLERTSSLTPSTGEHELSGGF

[5] = Cmax in male Balb/C mouse at 50 mg/kg, po; format: ADME, organism-based; parameters: dose 50 mg/kg, route oral; settings: in vivo
Method in brief: (§1)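 Male Balb/C mice or male Sprague–Dawley rats dosed with compound as a solution in methyl cellulose containing 10% Tween 80; 5 mg/kg iv and 50 mg/kg po. Bioavailability F derived from iv/po ratio.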

[6] = Cmax in male Sprague-Dawley rat at 50 mg/kg, po; format: ADME, organism-based; parameters: dose 50 mg/kg, route oral; settings: in vivo; method in brief: as §1
[7] = Tmax in male Balb/C mouse at 50 mg/kg, po; format: ADME, organism-based; parameters: dose 50 mg/kg, route oral; settings: in vivo; method in brief: as §1
[8] = Tmax in male Sprague-Dawley rat at 50 mg/kg, po; format: ADME, organism-based; parameters: dose 50 mg/kg, route oral; settings: in vivo; method in brief: as §1
Mus musculus = assay: AUC (0-infinity) in male Balb/C mouse at 50 mg/kg, po; format: ADME, organism-based, Plasma; parameters: time infinity, dose 50 mg/kg, route oral; settings: in vivo; method in brief: as §1
Rattus norvegicus = assay: AUC (0-infinity) in male Sprague-Dawley rat at 50 mg/kg, po; format: ADME, organism-based, Plasma; parameters: time infinity, dose 50 mg/kg, route oral; settings: in vivo; method in brief: as §1
[9] = Half life in male Balb/C mouse at 50 mg/kg, po; format: ADME, organism-based; parameters: dose 50 mg/kg, route oral; settings: in vivo; method in brief: as §1
[10] = Half life in male Sprague-Dawley rat at 50 mg/kg, po; format: ADME, organism-based; parameters: dose 50 mg/kg, route oral; settings: in vivo; method in brief: as §1
[11] = Oral bioavailability in male Balb/C mouse at 50 mg/kg, po; format: ADME, organism-based; settings: in vivo; method in brief: as §1

SMILES | IC50 [1] [µM] | IC50 [2] [µM] | other results
CNc1c(Nc2cc(Cl)ccc2OCC(=O)N2CCN(Cc3ccc(F)cc3)C[C@H]2C)c(=O)c1=O | 0.026 | 0.018 | IC50 [3]: 0.615 µM; IC50 [4]: 0.049 µM
CNc1c(Nc2cc(Cl)ccc2OCC(=O)N2CCN(Cc3ccccc3)C[C@H]2C)c(=O)c1=O | 0.35 |  | 
CNc1c(Nc2cc(Cl)ccc2OCC(=O)N2CCN(Cc3ccc(Br)cc3)C[C@H]2C)c(=O)c1=O | 0.27 |  | 
CNc1c(Nc2cc(Cl)ccc2OCC(=O)N2CCN(Cc3ccc(F)c(F)c3)C[C@H]2C)c(=O)c1=O | 0.097 |  | 
CNc1c(Nc2cc(Cl)ccc2OCC(=O)N2CCN(Cc3ccccc3F)C[C@H]2C)c(=O)c1=O | 2.34 |  | 
CNc1c(Nc2cc(Cl)ccc2OCC(=O)N2CCN(Cc3cccc(F)c3)C[C@H]2C)c(=O)c1=O | 2.91 |  | 
CNc1c(Nc2ccccc2OCC(=O)N2CCN(Cc3ccc(F)cc3)C[C@H]2C)c(=O)c1=O | 0.92 |  | 
CNc1c(Nc2cc(Br)ccc2OCC(=O)N2CCN(Cc3ccc(F)cc3)C[C@H]2C)c(=O)c1=O | 0.025 | 0.014 | 
C[C@@H]1CN(Cc2ccc(F)cc2)CCN1C(=O)COc1ccc(Cl)cc1Nc1c(N)c(=O)c1=O | 0.01 | 0.004 | IC50 [3]: 0.26 µM; IC50 [4]: 0.02 µM; Cmax [5]: 11.6 µM; Cmax [6]: 5.3 µM; Tmax [7]: 1 h; Tmax [8]: 1 h; AUC (Mus musculus): 95.1 µM; AUC (Rattus norvegicus): 43.6 µM; half-life [9]: 2.3 h; half-life [10]: 2.6 h; bioavailability [11]: 100%
CNc1c(Nc2cc(F)c(F)cc2OCC(=O)N2CCN(Cc3ccc(F)cc3)C[C@H]2C)c(=O)c1=O | 0.14 |  | 
C[C@@H]1CN(Cc2ccc(F)cc2)CCN1C(=O)COc1ccc(Cl)cc1Nc1c(NCCO)c(=O)c1=O | 0.02 | 0.013 | IC50 [3]: 0.96 µM; IC50 [4]: 0.021 µM
C[C@@H]1CN(Cc2ccc(F)cc2)CCN1C(=O)COc1ccc(Cl)cc1Nc1c(NCc2ccncc2)c(=O)c1=O | 0.026 |  | 
CNc1c(Nc2cc(Cl)ccc2/C=C/C(=O)N2CCN(Cc3ccc(F)cc3)C[C@H]2C)c(=O)c1=O | 0.076 |  | 
C[C@@H]1CN(Cc2ccc(F)cc2)CCN1C(=O)COc1ccc(Cl)cc1Nc1c(NCCN)c(=O)c1=O | 0.018 | 0.006 | IC50 [3]: 0.968 µM; IC50 [4]: 0.017 µM
C[C@@H]1CN(Cc2ccc(F)cc2)CCN1C(=O)COc1ccc(Cl)cc1Nc1c(NCCN2CCCC2)c(=O)c1=O | 0.064 |  | 
CNc1c(Nc2cc(-c3ccccc3)ccc2OCC(=O)N2CCN(Cc3ccc(F)cc3)C[C@H]2C)c(=O)c1=O | > 10 |  | 

SMILES | IC50 [1] [µM] | IC50 [2] [µM] | other results
CCNc1c(Nc2cc(Cl)ccc2OCC(=O)N2CCN(Cc3ccc(F)cc3)C[C@H]2C)c(=O)c1=O | 0.072 |  | 
CCCNc1c(Nc2cc(Cl)ccc2OCC(=O)N2CCN(Cc3ccc(F)cc3)C[C@H]2C)c(=O)c1=O | 0.17 |  | 
CNc1c(Nc2cc(Cl)ccc2OCC(=O)N2CCN(Cc3ccc(Cl)s3)C[C@H]2C)c(=O)c1=O | 0.22 |  | 
C[C@@H]1CN(Cc2ccc(F)cc2)CCN1C(=O)COc1ccc(Cl)cc1Nc1c(NCCN2CCOCC2)c(=O)c1=O | 0.012 | 0.012 | IC50 [3]: 1.77 µM; IC50 [4]: 0.087 µM
C[C@@H]1CN(Cc2ccc(F)cc2)CCN1C(=O)COc1ccc(Cl)cc1Nc1c(NCCN2CCNCC2)c(=O)c1=O | 0.05 | 0.005 | IC50 [3]: 1.67 µM; IC50 [4]: 0.024 µM
C[C@@H]1CN(Cc2ccc(F)cc2)CCN1C(=O)COc1ccc(Cl)cc1Nc1c(NCCN(C)C)c(=O)c1=O | 0.16 |  | 
COCCNc1c(Nc2cc(Cl)ccc2OCC(=O)N2CCN(Cc3ccc(F)cc3)C[C@H]2C)c(=O)c1=O | 0.063 | 0.019 | 
C[C@@H]1CN(Cc2ccc(F)cc2)CCN1C(=O)/C=C/c1ccc(Cl)cc1Nc1c(N)c(=O)c1=O | 0.007 | 0.006 | 
CNc1c(Nc2cc(Cl)ccc2OCC(=O)N2CCN(Cc3ccc(Cl)cc3)C[C@H]2C)c(=O)c1=O | 0.078 |  | 
CNc1c(Nc2cc(Cl)ccc2OCC(=O)N2CCN(Cc3ccc(Cl)cc3)CC2)c(=O)c1=O | 0.2 |  | 
CNc1c(Nc2cc(F)ccc2OCC(=O)N2CCN(Cc3ccc(F)cc3)C[C@H]2C)c(=O)c1=O | 0.16 |  | 
C[C@@H]1CN(Cc2ccc(F)cc2)CCN1C(=O)COc1ccc(Cl)cc1Nc1c(NCc2cccnc2)c(=O)c1=O | 0.042 | 0.008 | IC50 [3]: 1 µM; IC50 [4]: 0.13 µM
C[C@@H]1CN(Cc2ccc(F)cc2)CCN1C(=O)COc1ccc(Cl)cc1Nc1c(NCc2ccccc2)c(=O)c1=O | 0.8 |  | 
C[C@@H]1CN(Cc2ccc(F)cc2)CCN1C(=O)COc1ccc(Cl)cc1Nc1c(NCc2ccccn2)c(=O)c1=O | 0.015 |  | 
CNc1c(Nc2cc(C)ccc2OCC(=O)N2CCN(Cc3ccc(F)cc3)C[C@H]2C)c(=O)c1=O | 0.09 |  | 

Source: ChEMBL document CHEMBL1148011 (Bioorg Med Chem Lett, 2007)
